From ChEMBL document CHEMBL3779827, “A new series of 2-phenol-4-aryl-6-chlorophenyl pyridine derivatives as dual topoisomerase I/II inhibitors: Synthesis, biological evaluation and 3D-QSAR study” (Eur J Med Chem, 2016)
Counter-ions that a name gives are not always drawn.

Legend:
[1] = Cytotoxicity against human HCT15 cells after 48 hrs by CCK8 assay; type: functional, cell-based; details: HCT-15, 48 h
Procedure, shortened: (§1)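 IC50 values are reported in micromolar. Adriamycin, etoposide and camptothecin served as positive controls.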

[2] = Cytotoxicity against human DU145 cells after 48 hrs by CCK8 assay; details: DU-145, 48 h
[3] = test system: HeLa; test: Cytotoxicity against human HeLa cells after 48 hrs by CCK8 assay; type: functional, cell-based; procedure, shortened: as §1

Row | SMILES | IC50 [1] | IC50 [2] | IC50 [3]
1 | CC[C@@]1(O)C(=O)OCc2c1cc1n(c2=O)Cc2cc3ccccc3nc2-1 [CAMPTOTHECIN] | 2.82 µM | 0.02 µM | 0.18 µM
2 | COc1cccc2c1C(=O)c1c(O)c3c(c(O)c1C2=O)C[C@@](O)(C(=O)CO)C[C@@H]3O[C@H]1C[C@H](N)[C@H](O)[C@H](C)O1 [DOXORUBICIN HYDROCHLORIDE] | 1.23 µM | – | –
3 | COc1cc([C@@H]2c3cc4c(cc3[C@@H](O[C@@H]3O[C@@H]5CO[C@@H](C)O[C@H]5[C@H](O)[C@H]3O)[C@H]3COC(=O)[C@H]23)OCO4)cc(OC)c1O [ETOPOSIDE] | 18.9 µM | 2.09 µM | –
